B1: tRNA (parent)
chain: GUUCCGUUGGCGUAAUGGUAACGCGUCUCCCUCCUAAGGAGAAGACUGCGGGUUCGAGUCCCGUACGGAACG

Variants at the floor of the assay were thinned out.

In this data set the parent is B1. Description: yeast fitness relative to wild type (ratio to wild type); higher = fitter; tRNA-Arg(CCU), competitive growth, 37 C, YPD. An outline of the steps: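 Gene amplicons from the start population and from each of six end populations were read by 100-nucleotide paired-end sequencing. Those end populations came from pooled Saccharomyces cerevisiae strains carrying tRNA-Arg(CCU) gene variants at the native locus, competed in YPD at 37°C for 24 hours. Fitness relative to wild type was worked out from changes in genotype frequencies. Genotypes needed ≥ 100 starting reads, and estimates < 0.5 were set to 0.5.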
For C34G A57C, the yeast fitness was no more than 0.5.

As to C33U C55A C66U, the yeast fitness worked out at 0.562.

As to U35G G38A G52C, the yeast fitness worked out at 0.678.

Consider C34U C46A C55G, for which the yeast fitness came out at 0.672.

Consider A36G G50A, for which the yeast fitness was found to be 0.898.

With C33U A43U C49G G50C C61U C66U, the yeast fitness is no more than 0.5.

In the case of C33U A43G G48C, the yeast fitness is no more than 0.5.

A37C A43C C62U: the yeast fitness was 0.882.

As for A36C C55U, the yeast fitness was determined as 0.675.

Take C33U G48A C60U U64G A65U: the yeast fitness worked out at 0.606.

With U35C G48C, the yeast fitness stood at 0.973.

Turning to U35A A42G A43C, the yeast fitness was 0.581.

As to U35G A65C, the yeast fitness is 0.639.

For the variant U35A A40U, the yeast fitness is 0.718.

Turning to C34U A36C U53C G67A, the yeast fitness was no more than 0.5.

Turning to C34A A37U G44A G51A C55A, the yeast fitness was 0.603.

With U35C C61G A69G, the yeast fitness is no more than 0.5.

U35A A36U C61U: the yeast fitness is no more than 0.5.

In the case of U35C A37U A42G G51A, the yeast fitness was no more than 0.5.

A36C U54A: the yeast fitness was no more than 0.5.

For A36C U54C, the yeast fitness is no more than 0.5.

C34U G58C A69U: the yeast fitness was no more than 0.5.

Consider C34U G38C U54C, for which the yeast fitness is no more than 0.5.

For A36G A45C C61U, the yeast fitness came to 0.76.

For C33U C61A, the yeast fitness is 0.52.

On to U35A U47C C61G, for which the yeast fitness is no more than 0.5.

For A36C U47A G48C, the yeast fitness is no more than 0.5.

With C34G A37C C62U C66A, the yeast fitness was no more than 0.5.

Turning to U35G A45C, the yeast fitness was 0.617.

With U35A A43G U64C, the yeast fitness was no more than 0.5.

For A36U A40G, the yeast fitness was determined as 0.549.

For the variant A36G A37U A69C, the yeast fitness is 0.663.

In the case of C33G G63A, the yeast fitness is 0.6.

In the case of C33U A65C, the yeast fitness is 0.664.

On to C34A U47C G51A, for which the yeast fitness was 0.53.

With A37C G63C C66U, the yeast fitness is no more than 0.5.

Turning to U35C A45U C49A C66U, the yeast fitness was no more than 0.5.

Regarding U35C A37G C60U, the yeast fitness is no more than 0.5.

On to C34G G51A C66U, for which the yeast fitness amounted to 0.649.

On to A36G C49U C61A, for which the yeast fitness was no more than 0.5.

In the case of C34G C49A, the yeast fitness amounted to 0.591.

For the variant A36U A42C A43G U64C A70C, the yeast fitness amounted to 0.559.

Take A36C G52C C66U: the yeast fitness worked out at 0.54.

In the case of C34U A69C, the yeast fitness is 0.774.

On to C34G G41C C49U, for which the yeast fitness amounted to 0.684.

On to C34G G51A, for which the yeast fitness is 0.94.

Turning to C34G G51C, the yeast fitness worked out at 0.609.

As for A36C A45C, the yeast fitness is 0.763.

Turning to C34U U47C C55A A70U, the yeast fitness was 0.562.

C34G A40C C46G: the yeast fitness came to 0.562.

With C34A U54A, the yeast fitness is no more than 0.5.

With A36C A37C G51C, the yeast fitness is no more than 0.5.

On to A37C A42C C66U, for which the yeast fitness turned out to be 0.712.

With A36C A43C C66A, the yeast fitness amounted to 0.731.

With C34U A40G C46A, the yeast fitness was found to be 0.579.

In the case of U35A A37G A43C U54C, the yeast fitness is no more than 0.5.

For A36C C66A, the yeast fitness was no more than 0.5.

Consider C33U C49G, for which the yeast fitness was 0.817.

With A36U G48A G50U A57U, the yeast fitness was no more than 0.5.

As to U35C C55A C60U A69U, the yeast fitness was no more than 0.5.

For U35A A69C A70C, the yeast fitness stood at 0.535.

Regarding C33G U35G A37C A43C G44A U64C, the yeast fitness was no more than 0.5.

As for C34G C60G, the yeast fitness came to 0.782.

As to C33U G52A A57U, the yeast fitness is no more than 0.5.

Consider C34U G41C A69G, for which the yeast fitness is no more than 0.5.

As for A36C G41A U53C A70C, the yeast fitness came to 0.526.

For C34G U47A G67A, the yeast fitness is no more than 0.5.

In the case of U35C U54C, the yeast fitness was determined as 0.696.

With C34U G63A, the yeast fitness amounted to 0.624.

For C34A A40C, the yeast fitness is 0.747.

Take A37C C49U: the yeast fitness turned out to be 0.848.

Consider C34G A45U G50C A57C, for which the yeast fitness is no more than 0.5.

Consider C34G A42U, for which the yeast fitness is 0.621.

Regarding C34G U54A U59C A65G A70G, the yeast fitness was found to be 0.84.

As to A36C G67A, the yeast fitness was 0.607.

For the variant A36C C55U G68C, the yeast fitness was no more than 0.5.

On to C34A C62U, for which the yeast fitness came to 0.785.

For C34G A37C C60G A65U, the yeast fitness is no more than 0.5.

As for A36G C66G, the yeast fitness is 0.689.

In the case of U35A C49U U64A, the yeast fitness is no more than 0.5.

Take U35C G41A A45U: the yeast fitness came to 0.664.

Take U35C G58C: the yeast fitness worked out at 0.883.

Consider C33U G39C G51A C60G, for which the yeast fitness was no more than 0.5.

In the case of A36G G56A G58C, the yeast fitness turned out to be 0.694.

As to C34G A43U G48C, the yeast fitness was no more than 0.5.

As to U35A G52C, the yeast fitness is no more than 0.5.

Regarding A36C A57C A70G, the yeast fitness was determined as 0.552.

With C34A G38A, the yeast fitness turned out to be 0.699.

Regarding U35C G50A G67A, the yeast fitness was no more than 0.5.

In the case of A36G A43G A57C A65U, the yeast fitness was no more than 0.5.

On to A36U G44C A45U C62U G68A, for which the yeast fitness is 0.789.

As to U35A C55U A65G, the yeast fitness is no more than 0.5.

Regarding A36U C55G U64G, the yeast fitness is no more than 0.5.

Consider A37C A42C C55U, for which the yeast fitness was determined as 0.597.

Take C34U C46G C62U: the yeast fitness worked out at 0.549.

Turning to A36U G48C, the yeast fitness came to 0.648.

In the case of U35C C55A, the yeast fitness was no more than 0.5.

For U35C A37C G39A, the yeast fitness was no more than 0.5.

With A36G A45U C49U, the yeast fitness was determined as 0.882.

A36U A45C G63C: the yeast fitness stood at 0.614.

A36U A65U: the yeast fitness was found to be 0.597.

As to A36U A65C, the yeast fitness is 0.596.

Turning to C34G C55G, the yeast fitness stood at 0.567.

A37C A42U: the yeast fitness was determined as 0.809.

For the variant U35C G51A, the yeast fitness was found to be 0.731.

Consider C33U G48A A69C, for which the yeast fitness is 0.705.

With C33U A45G C49A U53A, the yeast fitness was no more than 0.5.

Regarding C34G A40C G44A A69U, the yeast fitness is no more than 0.5.

On to C34A G50A, for which the yeast fitness was 0.742.

Consider C34A G50C, for which the yeast fitness was found to be 0.667.

Take C33U A43U C49G G50C C61U: the yeast fitness was no more than 0.5.

Turning to A36G U47A, the yeast fitness was 0.789.

C34U G38C: the yeast fitness was 0.605.

As to C33U G39C U59C C61A C62U, the yeast fitness was no more than 0.5.

In the case of C33U A43U C49G G50C C61U U64C C66U, the yeast fitness was no more than 0.5.

As to C33U C34A G50A C62U A70C, the yeast fitness is no more than 0.5.

With C33G U54C C62A G68C, the yeast fitness was no more than 0.5.

As for A36U G38C A43G G68C, the yeast fitness was no more than 0.5.

In the case of A37C C60G G67A, the yeast fitness was no more than 0.5.

With A36C C62G, the yeast fitness worked out at 0.575.

As for C33U A40U G56C, the yeast fitness is no more than 0.5.

C33U C62G A69C: the yeast fitness turned out to be 0.595.

Consider A36G G51A, for which the yeast fitness came out at 0.744.

As for U35A A42C C46U, the yeast fitness amounted to 0.521.

As to A36C C61G, the yeast fitness was 0.609.

Regarding C33U A36C U64C, the yeast fitness amounted to 0.648.

Regarding C33U C34G, the yeast fitness is 0.648.

Regarding C34U G48A C55U, the yeast fitness was 0.638.

In the case of A37C C60G C62G, the yeast fitness was no more than 0.5.

C34A U47A C61A: the yeast fitness was no more than 0.5.

For A36U G48C C66U, the yeast fitness was no more than 0.5.

Turning to C34U A36G C55G A57U G67A, the yeast fitness is 0.568.

For the variant A36G A37U G67A, the yeast fitness was no more than 0.5.

Turning to U35C G41C, the yeast fitness was 0.718.

As to U35G C46U C62U, the yeast fitness came to 0.579.

On to U35C A45C C49G, for which the yeast fitness was found to be 0.562.

C34G A36U C62A: the yeast fitness is no more than 0.5.

Take A36G G48A: the yeast fitness stood at 0.991.

A36G C49G A70G: the yeast fitness is 0.53.

As to C33U C61G G68C, the yeast fitness is no more than 0.5.

For A36G A37U C55G, the yeast fitness was 0.69.

For the variant A36C U47A G48C U54G A65C, the yeast fitness stood at 0.6.

Turning to A37C A40C G41C, the yeast fitness turned out to be 0.579.

With C34A A65G, the yeast fitness amounted to 0.69.

C33G G56C G67C: the yeast fitness is no more than 0.5.

In the case of U35G A42G G56C, the yeast fitness was 0.59.

In the case of A36U A40U A57U G63A, the yeast fitness was no more than 0.5.

In the case of C34G C49U C66U, the yeast fitness worked out at 0.557.

As for A36G C49U, the yeast fitness amounted to 1.02.

As to C33U U54C C61G, the yeast fitness was no more than 0.5.

On to A36C G48C, for which the yeast fitness is no more than 0.5.

On to C33U A36C, for which the yeast fitness stood at 0.517.

In the case of C34A A45C, the yeast fitness was found to be 0.675.

Take C34G A40G G48C G63A C66U: the yeast fitness worked out at 0.605.

As for C34G A37G G38A G50A, the yeast fitness is no more than 0.5.

Consider C34U A57C A69C, for which the yeast fitness was 0.738.

For C33U C34U G39C, the yeast fitness came out at 0.605.

Consider U35A G51C U54C A57U, for which the yeast fitness is no more than 0.5.

A37C U47A: the yeast fitness is 0.674.

A36U C60U: the yeast fitness stood at 0.566.

On to C34A G44A G52A C55U, for which the yeast fitness turned out to be 0.53.

On to A37C A40U G51A, for which the yeast fitness worked out at 0.538.

As for A36C A70U, the yeast fitness amounted to 0.703.

As for A36C A42G, the yeast fitness stood at 0.633.

C34G G41C C49U C62A A69C: the yeast fitness was no more than 0.5.

In the case of A36C G39A A57U, the yeast fitness is no more than 0.5.

As for U35C A40U A42G U47C, the yeast fitness turned out to be 0.601.

(Values after the RNAGym collection of RNA variant scans (doi:10.1126/science.aae0568).)
